According to ChEMBL document CHEMBL2417474, “Synthesis, antiproliferative and anti-inflammatory activities of some novel 6-aryl-2-(p-(methanesulfonyl)phenyl)-4,5-dihydropyridazi-3(2H)-ones” (Eur J Med Chem, 2013):

Columns and labels:
Assay type in all cases: functional
[1] = test system: CAKI-1; test: Growth inhibition of human CAKI-1 cells assessed as cell growth at 10 uM after 48 hrs by sulforhodamine B assay; details: CAKI-1, 48 h, read-out: Activity
[2] = test system: SF-295; test: Growth inhibition of human SF295 cells assessed as cell growth at 10 uM after 48 hrs by sulforhodamine B assay; details: SF-295, 48 h, read-out: Activity
[3] = test system: U-251; test: Growth inhibition of human U251 cells after 48 hrs by sulforhodamine B assay; details: U-251, 48 h
In short: (§1)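 NCI 60-line panel. Cells were grown in medium with 5% fetal calf serum and 2 mM L-glutamine and preincubated 24 h in plates. Compound in DMSO was added at 10^-4 to 10^-8 M (five 10-fold levels), with continuous exposure for 48 h. Growth was read by SRB protein staining. GI50 is the concentration giving 50% reduction in net protein increase versus control cells.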

[4] = test system: MDA-MB-435; test: Growth inhibition of human MDA-MB-435 cells assessed as cell growth at 10 uM after 48 hrs by sulforhodamine B assay; details: MDA-MB-435, 48 h, read-out: Activity
[5] = test system: HL-60(TB); test: Growth inhibition of human HL-60(TB) cells after 48 hrs by sulforhodamine B assay; details: HL-60, 48 h
In short: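 Part of the NCI 60-cell-line panel. Cells were grown in 1640 medium with 5% fetal calf serum and 2 mM L-glutamine, then preincubated 24 h before compound was added. Compounds in DMSO were tested at five concentrations (100, 10, 1, 0.1, 0.01 µM) with 48 h continuous exposure. Read-out was SRB protein staining; GI50 is the concentration halving the net protein increase versus control.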

[6] = test system: MOLT-4; test: Growth inhibition of human MOLT4 cells after 48 hrs by sulforhodamine B assay; details: MOLT-4, 48 h
In short: (§2)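 NCI 60-cell-line panel. Cells were grown in medium with 5% fetal calf serum and 2 mM L-glutamine, then preincubated 24 h in plates. Compounds were added from DMSO at five 10-fold concentrations from 100 to 0.01 µM and left on cells continuously for 48 h. Cell growth was read by sulforhodamine B protein stain. GI50 is the concentration that halves net protein increase relative to control cells.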

[7] = test system: DU-145; test: Growth inhibition of human DU145 cells assessed as cell growth at 10 uM after 48 hrs by sulforhodamine B assay; details: DU-145, 48 h, read-out: Activity
[8] = Growth inhibition of human Hs 578T cells assessed as cell growth at 10 uM after 48 hrs by sulforhodamine B assay; details: read-out: Activity
[9] = test system: HOP-92; test: Growth inhibition of human HOP92 cells after 48 hrs by sulforhodamine B assay; details: HOP-92, 48 h
In short: (§3)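 NCI 60-cell-line panel grown in RPMI-type medium with 5% fetal calf serum and 2 mM L-glutamine. Cells preincubated 24 h, then exposed continuously for 48 h to compound in DMSO at 10^-4 to 10^-8 M (five 10-fold levels). Growth read by SRB protein stain. GI50 is the concentration giving a 50% reduction in net protein increase relative to control cells.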

[10] = test system: CCRF-CEM; test: Growth inhibition of human CCRF-CEM cells assessed as cell growth at 10 uM after 48 hrs by sulforhodamine B assay; details: read-out: Activity
[11] = test system: M14; test: Growth inhibition of human M14 cells after 48 hrs by sulforhodamine B assay; details: M14, 48 h; in short: as §3
[12] = test system: Malme-3M; test: Growth inhibition of human MALME-3M cells assessed as cell growth at 10 uM after 48 hrs by sulforhodamine B assay; details: read-out: Activity
[13] = test system: MOLT-4; test: Growth inhibition of human MOLT4 cells assessed as cell growth at 10 uM after 48 hrs by sulforhodamine B assay; details: MOLT-4, 48 h, read-out: Activity
[14] = test system: 786-0; test: Growth inhibition of human 786-0 cells assessed as cell growth at 10 uM after 48 hrs by sulforhodamine B assay; details: 786-0, 48 h, read-out: Activity
[15] = test system: HL-60(TB); test: Growth inhibition of human HL-60(TB) cells assessed as cell growth at 10 uM after 48 hrs by sulforhodamine B assay; details: HL-60, 48 h, read-out: Activity
[16] = test system: T47D; test: Growth inhibition of human T47D cells after 48 hrs by sulforhodamine B assay; in short: as §1
[17] = test system: NCI-H23; test: Growth inhibition of human NCI-H23 cells after 48 hrs by sulforhodamine B assay; details: NCI-H23, 48 h; in short: as §2
[18] = test system: SR; test: Growth inhibition of human SR cells after 48 hrs by sulforhodamine B assay; in short: as §2
[19] = test system: UACC-62; test: Growth inhibition of human UACC62 cells assessed as cell growth at 10 uM after 48 hrs by sulforhodamine B assay; details: UACC-62, 48 h, read-out: Activity
In short: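 Single-dose NCI screen. Tumor lines were cultured in medium with 5% fetal calf serum and 2 mM L-glutamine, preincubated 24 h, then given compound in DMSO. After 48 h continuous exposure, cell growth was estimated by sulforhodamine B protein assay.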

[20] = test system: SNB-19; test: Growth inhibition of human SNB19 cells assessed as cell growth at 10 uM after 48 hrs by sulforhodamine B assay; details: SNB-19, 48 h, read-out: Activity
[21] = test system: NCI-H522; test: Growth inhibition of human NCI-H522 cells after 48 hrs by sulforhodamine B assay; details: NCI-H522, 48 h; in short: as §2
[22] = test system: NCI-H226; test: Growth inhibition of human NCI-H226 cells after 48 hrs by sulforhodamine B assay; details: NCI-H226, 48 h; in short: as §2
[23] = test system: SK-MEL-28; test: Growth inhibition of human SK-MEL-28 cells assessed as cell growth at 10 uM after 48 hrs by sulforhodamine B assay; details: SK-MEL-28, 48 h, read-out: Activity
[24] = test system: BT-549; test: Growth inhibition of human BT549 cells after 48 hrs by sulforhodamine B assay; details: BT-549, 48 h; in short: as §3
[25] = test system: SK-MEL-5; test: Growth inhibition of human SK-MEL-5 cells after 48 hrs by sulforhodamine B assay; details: SK-MEL-5, 48 h; in short: as §2
[26] = Growth inhibition of human EKVX cells assessed as cell growth at 10 uM after 48 hrs by sulforhodamine B assay; details: read-out: Activity
[27] = test system: OVCAR-3; test: Growth inhibition of human OVCAR3 cells assessed as cell growth at 10 uM after 48 hrs by sulforhodamine B assay; details: OVCAR-3, 48 h, read-out: Activity
[28] = test system: KM12; test: Growth inhibition of human KM12 cells after 48 hrs by sulforhodamine B assay; details: KM12, 48 h; in short: as §3
[29] = read-out: LC50 (the source's name)

CCc1ccc(C2=NN(c3ccc(S(C)(=O)=O)cc3)C(=O)CC2)cc1
growth at 10 µM [1]: 16.6% | growth at 10 µM [2]: 9.24% | GI50 [3]: 1.91 µM | TGI [3]: > 100 µM | CC50 [3, 29]: > 100 µM | growth at 10 µM [4]: -24.3% | GI50 [5]: 1.2 µM | TGI [5]: 6.35 µM | CC50 [5, 29]: > 100 µM | GI50 [6]: 3.52 µM | LC50 [6]: > 100 µM | TGI [6]: 6.75 µM | growth at 10 µM [7]: 21.4% | growth at 10 µM [8]: -0.67% | GI50 [9]: 1.58 µM | TGI [9]: 9.88 µM | CC50 [9, 29]: > 100 µM | growth at 10 µM [10]: 15.3% | GI50 [11]: 0.63 µM | TGI [11]: > 100 µM | CC50 [11, 29]: > 100 µM | growth at 10 µM [12]: 38.8% | growth at 10 µM [13]: 15.3% | growth at 10 µM [14]: 36.5% | growth at 10 µM [15]: 6.73% | GI50 [16]: 4.4 µM | LC50 [16]: > 100 µM | TGI [16]: 93.3 µM | GI50 [17]: 3.19 µM | TGI [17]: > 100 µM | CC50 [17, 29]: > 100 µM | GI50 [18]: 5.65 µM | LC50 [18]: > 100 µM | TGI [18]: 40.3 µM | growth at 10 µM [19]: 38% | growth at 10 µM [20]: 51.5% | GI50 [21]: 0.33 µM | LC50 (concentration killing 50% of starting cells) [21]: > 100 µM | TGI [21]: 8.37 µM | GI50 [22]: 0.2 µM | TGI [22]: > 100 µM | CC50 [22, 29]: > 100 µM | growth at 10 µM [23]: 50.7% | GI50 [24]: 0.96 µM | TGI [24]: 35.6 µM | CC50 [24, 29]: > 100 µM | GI50 [25]: 1.48 µM | LC50 [25]: 35.7 µM | TGI [25]: 11.2 µM | growth at 10 µM [26]: 60.4% | growth at 10 µM [27]: -13.6% | GI50 [28]: 0.93 µM | LC50 [28]: > 100 µM | TGI [28]: > 100 µM

O=c1[nH]cc(F)c(=O)[nH]1 [FLUOROURACIL]
GI50 [3]: 0.9 µM | GI50 [5]: 2.3 µM | GI50 [6]: 0.35 µM | GI50 [9]: 77.9 µM | GI50 [11]: 0.98 µM | GI50 [16]: 8.12 µM | GI50 [17]: 0.33 µM | GI50 [18]: 0.02 µM | GI50 [21]: 7.27 µM | GI50 [22]: 54.7 µM | GI50 [24]: 10.6 µM | GI50 [25]: 0.46 µM | GI50 [28]: 0.21 µM
